Screening data: PubChem BioAssay, several laboratories
MPTP inh: mitochondrial permeability transition pore inhibitors, primary screen, biochemical, isolated mouse mitochondria, absorbance | AID 602449, 2012 | inhibition, % at 10 µM | 360,000 tested, 1.4% active | Ca2+ swelling absorbance, 30 min;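 active = inhibition of 50% or more, scaled per plate between neutral and stimulator controls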
CHOP inhibitor: inhibitors of CHOP promoter induction, primary screen, cell-based, unfolded protein response, luciferase reporter | CHO-K1 CHOP-promoter luciferase, tunicamycin-induced, 15-18 h | inhibition, % at 10 µM | 220,000 tested, 3.8% active;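 active = compounds that reduced the stress-induced luciferase reporter signal by more than about 70% of percent inhibition, limit read from the data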
WT yeast gro inh: growth inhibition of WT strain, primary screen, mitochondrial fusion inhibitor project, WT and mutant strains, chemical genetic | mitochondrial fusion phenotypic screen | inhibition, % at 10 µM | 190,000 tested, 2.1% active | AID 1362, 2008; in the data active = inhibition above about 58%; tested in S. cerevisiae
TbMetRS inhib: T. brucei MetRS inhibitors, primary screen, biochemical, luminescence; purified T. brucei MetRS, ATP depletion, Kinase-Glo luminescence; 360,000 tested, 0.4% active; inhibition, % at 11.9 µM; AID 624268, 2012;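 active = inhibition above a per-plate cutoff of the control wells' mean inhibition plus 3 SD, cut at about 5.5% in these data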
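technique = Kinase-Glo luminescence, ATP depletion format | system = purified MetRS (methionyl-tRNA synthetase) enzyme from Trypanosoma brucei | timing = 15 min preincubation, 2 h reaction, all 25 °C | evaluation = percent inhibition versus plate control medians | dosing = single dose, 11.9 µM final nominal, 0.9% final DMSO | also added = substrates ATP, L-methionine and bulk Escherichia coli tRNA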
EBV gp42 inh: Epstein-Barr virus gp42 inhibitors, primary screen, biochemical, uHTS, fluorescence polarization; Glycoprotein 42 (Epstein-Barr virus (strain AG876)), Q1HVG2; Fluorescence polarization binding assay, mP read-out; inhibition, % (tested at 21.74 µM); 220,000 tested, 0.42% active; AID 1085, 2008; in the data active = inhibition above about 50%
Target sequence (Q1HVG2 whole entry, looked up): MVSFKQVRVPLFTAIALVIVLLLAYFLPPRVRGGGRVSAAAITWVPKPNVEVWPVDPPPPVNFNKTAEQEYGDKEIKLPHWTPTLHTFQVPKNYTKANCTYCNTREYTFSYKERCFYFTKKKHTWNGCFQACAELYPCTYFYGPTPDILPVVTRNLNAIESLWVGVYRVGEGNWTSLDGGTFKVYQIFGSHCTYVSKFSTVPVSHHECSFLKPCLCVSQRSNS
NR3A LBD binder: binders of NR3A ligand-binding domain, primary screen, biophysical, differential scanning fluorimetry, uHTS | Glutamate receptor ionotropic, NMDA 3A (GRIN3A) ligand-binding domain | NR3A LBD differential scanning fluorimetry, Tm shift; 0% = protein alone, 100% = glycine-bound protein | Tm shift relative to glycine control, % at 25 µM | 340,000 tested, 2.5% active | AID 1259313, 2017;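 active = melting temperature shift of at least 10% of the positive control shift, at one fixed dose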
A number is an active result; n = inactive; x = no result given. An excerpt weighted towards active compounds, which were near 6.4% of everything screened.

SMILES | MPTP inh | CHOP inhibitor | WT yeast gro inh | TbMetRS inhib | EBV gp42 inh | NR3A LBD binder
CCCOC(=O)c1ccc(Oc2cn[nH]c2-c2ccc(O)cc2O)cc1 | n | n | x | n | n | 34
O=C(Nc1ccc(Br)cc1)C1Cc2ccccc2O/C1=N\O (stereo not given) | n | x | x | n | x | n
CCCc1cc(C(=O)Nc2ccc(C(=O)c3ccccc3)cc2)n(C)n1 | n | x | x | n | x | n
CCCC(=O)C1=C(O)C(C(=O)OC)C(C)(C)CC1=Nc1cccc2ccccc12 (stereo not given) | n | n | n | n | n | n
Cc1c(-c2cccc(Cl)c2)nc2ccccc2c1C(=O)OCC(=O)Nc1ccc2c(c1)OCO2 | n | 78 | n | n | n | 21
CCOC(=O)c1c(NC(=O)CSc2n[nH]c(CNc3ccccc3)n2)sc(C)c1C | n | 91 | n | n | n | n
Nn1c(Cc2ccccc2F)nnc1SCC(=O)N1CC(=O)Nc2ccccc21 | n | n | n | n | 60.0 | n
O=C(N1CCN(Cc2ccc3c(c2)OCO3)CC1)C12CC3CC(CC(C3)C1)C2 | x | x | x | x | x | n
CCn1c(SCc2ccc(C(=O)Nc3nccs3)cc2)nnc1-c1ccc(NC(C)=O)cc1 | n | n | n | n | n | n
Cc1ccc(NC(=O)NCCCN2CCCC2=O)c(C)c1 | n | x | x | n | x | n
O=C(COc1ccccc1)NNc1nc2c(F)cc(F)cc2s1 | n | n | n | n | n | n
CCOC(=O)c1cccc(NC(=O)Cn2cc3c(n2)CCC(C)C3)c1 (stereo not given) | n | 83 | n | n | n | n
CCOc1ccccc1NC(=O)CCC(=O)Nc1ccc2nc(N3CCN(C)CC3)cc(C)c2c1 | n | n | n | n | n | n
CCN1CCN(CCNC(=O)c2cc(Cl)c(NC(=O)C3=C(C)OCCS3)cc2OC)CC1 | n | x | x | n | x | n
COc1ccc(-n2cnc(=S)[nH]c2=S)cc1 | n | x | x | n | x | 18
O=C1/C(=C/c2ccccc2)NC(=S)N1C(c1ccccc1)c1ccccc1 | n | 89 | n | n | n | n
CCc1cc(=O)oc2cc(OC(=O)c3ccco3)ccc12 | n | x | x | n | x | 476.1
COc1ccc(NC(=O)c2sc3nc(-c4cccnc4)ccc3c2N)cc1 | n | n | x | n | 84 | n
CCCCN(C(=O)COC(=O)COc1c(C)cc(C)cc1C)c1c(N)n(CCC)c(=O)[nH]c1=O | n | x | x | n | x | 32
C[C@H](CO)N1C[C@H](C)[C@@H](CN(C)S(=O)(=O)c2cccs2)Oc2ccc(NC(=O)CCC(F)(F)F)cc2C1=O | n | x | x | n | x | n
O=C(NC(Cc1c[nH]c2ccccc12)C(=O)O)c1ccco1 (stereo not given) | n | n | n | n | n | n
C=CCn1cc(C(=O)NCc2cccnc2)c(=O)c2cc(S(=O)(=O)N(CC)CC)ccc21 | n | n | n | n | n | n
CCCCCc1cc(=O)oc2c(C(CCN3CCCC(C)C3)c3cc(OC)c(OC)c(OC)c3)c(OC)cc(OC)c12 (stereo not given) | n | 93.0 | x | n | n | n
COc1cc2oc(=O)cc(-c3cccc(-c4ccc(C(F)(F)F)cc4)c3)c2c(OC)c1OC | n | x | x | n | x | 16.8
CCOc1ccc(CCNC(=O)COC(=O)C2CCN(S(=O)(=O)c3ccc(C)c(C)c3)CC2)cc1OCC | n | x | x | n | x | n
OCC1OC(O)CC(O)C1O (stereo not given) | n | x | x | n | x | n
COc1ccc(OC)c2[nH]c(C(=O)N/N=C/c3ccccc3O)cc12 | n | x | x | n | x | 18
CCOc1ccc(NC(=O)c2cc3c(C)nc4ccccc4c3o2)cc1 | n | n | n | n | 55 | n
CC(=O)c1ccc(NC(=O)CSC2=NS(=O)(=O)c3cc(Cl)ccc3N2)cc1 | n | x | x | n | x | 12
Cc1nnc(NC(=O)CSc2nnc(Cc3cccn3C)n2CCc2ccccc2)s1 | n | n | n | n | n | n
